Laboratory results reported in ChEMBL document CHEMBL3763158, “Sampangine (a Copyrine Alkaloid) Exerts Biological Activities through Cellular Redox Cycling of Its Quinone and Semiquinone Intermediates” (J Nat Prod, 2015).
The source made the active and inactive calls. The calls are words filed in the database; no cut-off is given here.

Legend:
[1] = test system: T47D; assay: Inhibition of hypoxia-induced HIF-1 in human T47D cells cotransfected with pHRE-luciferase plasmid at 10 to 30 uM preincubated for 30 mins followed by hypoxia induction measured after 16 hrs by luciferase reporter gene assay; format: cell-based
Summary of the method: (§1)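 T47D cells transfected with pHRE-luc construct, exposed to hypoxia (1% O2, 16 h) with compound. Luciferase activity read; % inhibition = [1 − (luciferase)compound/(luciferase)control] × 100 against hypoxic media control. Emetine as positive control. Parallel viability by SRB. Average ± SD, n = 3.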

[2] = test system: T47D; assay: Increase in oxygen consumption rate in digitonin permeabilized human T47D cells assessed as reinitiation of sodium azide-stalled cellular respiration by oxytherm Clark-type electrode assay in presence of ascorbate relative to compound alone; format: functional, cell-based
Summary of the method: (§2)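 Digitonin-permeabilized T47D cells given sequential additions: NaN3 (10 mM) to suppress mitochondrial respiration, then compound (30 μM), solvent (2-propanol, 0.6%) or ascorbate (1 and 5 mM), all final. OCR after each addition normalized to NaN3 value; mean ± range of two experiments.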

[3] = test system: Saccharomyces cerevisiae; assay: Increase in oxygen consumption rate in Saccharomyces cerevisiae at 10 to 30 uM by oxytherm Clark-type electrode assay; format: functional, organism-based
Summary of the method: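 Budding yeast oxygen consumption followed with an Oxytherm Clark electrode, with and without compound. Values normalized to untreated control; average + SD of three independent determinations, p < 0.05 significance versus untreated.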

[4] = test system: T47D; assay: Increase in oxygen consumption rate in digitonin permeabilized human T47D cells assessed as reinitiation of sodium azide-stalled cellular respiration at 30 uM relative to control; format: functional; summary of the method: as §2
[5] = test system: T47D; assay: Activation of hypoxia-induced HIF-1 in human T47D cells cotransfected with pHRE-luciferase plasmid at 1 to 3 uM preincubated for 30 mins followed by hypoxia induction measured after 16 hrs by luciferase reporter gene assay; format: cell-based; summary of the method: as §1
[6] = test system: T47D; assay: Increase in oxygen consumption rate of mitochondrial state 4 respiration in human T47D cells assessed as reinitiation of oligomycin-stalled cellular respiration by Clark-type oxygen electrode assay; format: functional, cell-based
Summary of the method: (§3)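 Clark electrode oxygen consumption in cells with oligomycin (F0F1-ATPase inhibitor) stalling respiration, then compound added to test reinitiation; FCCP as standard uncoupler reference.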

[7] = test system: T47D; assay: Increase in oxygen consumption rate in human T47D cells at 30 uM by oxytherm Clark-type electrode assay relative to control; format: functional
Summary of the method: (§4)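 Intact T47D cells; oxygen consumption rate measured by Oxytherm Clark electrode with or without compound, normalized to untreated control. FCCP as positive control. Mean + range of two independent experiments.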

[8] = test system: T47D; assay: Cytostatic activity against human T47D cells at 1 to 30 uM after 48 hrs by sulforhodamine B assay in presence of ascorbate; format: functional, cell-based
[9] = Neurotoxicity against rat CGN assessed as neuronal cell death at 30 uM after 24 hrs by Hoechst 33342/propidium iodide staining based assay; format: toxicity
Summary of the method: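 Primary cerebellar granule neurons from rat pups, cultured 6–10 days, then exposed 24 h. Stained with Hoechst 33342 and propidium iodide; live (PI negative, healthy nuclei) versus dead or dying (PI positive, or condensed/fragmented nuclei) cells counted.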

[10] = test system: T47D; assay: Induction of alteration in […] in human T47D cells assessed as intracellular calcium level at 30 uM after 30 mins by fura-2 dye based fluorescence assay; format: functional, cell-based
Summary of the method: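 T47D cells loaded with fura-2 per manufacturer's instructions and treated 30 min; per-cell 340/380 nm excitation ratio taken as Ca2+ indicator by live microscopy. Average ± SD of 20 cells.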

[11] = test system: T47D; assay: Increase in oxygen consumption rate in human T47D cells by oxytherm Clark-type electrode assay; format: functional, cell-based; summary of the method: as §4
[12] = test system: T47D; assay: Cytostatic activity against human T47D cells at 1 to 30 uM after 48 hrs by sulforhodamine B assay; format: functional, cell-based
[13] = test system: T47D; assay: Cytotoxicity against human T47D cells at 1 to 30 uM after 48 hrs by sulforhodamine B assay; format: functional, cell-based
[14] = test system: MDA-MB-231; assay: Cytostatic activity against human MDA-MB-231 cells at 1 to 30 uM after 48 hrs by sulforhodamine B assay; format: functional, cell-based
[15] = test system: MDA-MB-231; assay: Cytotoxicity against human MDA-MB-231 cells at 1 to 30 uM after 48 hrs by sulforhodamine B assay; format: functional, cell-based
[16] = test system: Hep 3B2; assay: Increase in oxygen consumption rate of mitochondrial state 4 respiration in human Hep3B cells assessed as reinitiation of oligomycin-stalled cellular respiration by Clark-type oxygen electrode assay; format: functional, cell-based; summary of the method: as §3
[17] = test system: MDA-MB-231; assay: Cytostatic activity against human MDA-MB-231 cells at 1 to 30 uM after 48 hrs by sulforhodamine B assay in presence of ascorbate; format: functional, cell-based
[18] = test system: T47D; assay: Increase in oxygen consumption rate in digitonin permeabilized human T47D cells at 30 uM relative to control; format: functional; summary of the method: as §2
[19] = test system: T47D; assay: Effect on mitochondrial membrane potential in human T47D cells at 30 uM after 30 mins by TMRM dye based fluorescence microscopy; format: functional, cell-based
Summary of the method: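 T47D cells loaded with TMRM+ (37 °C, 2 h), then compound for 30 min; live epifluorescence imaging, fluorescence quantified per outlined cell in random fields. FCCP as positive control. Average ± SD from 20 cells.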

O=C1c2ccccc2-c2nccc3ccnc1c23 [SAMPANGINE]
inhibition [1]: Dose-dependent effect | Activity [2]: Dose-dependent effect | Activity [3]: Active | Activity [4]: 48% | Activity [5]: Dose-dependent effect | Activity [6]: Dose-dependent effect | Activity [7]: 50% | fold change (FC) [7]: 1.5 | Activity [8]: Active | Activity [9]: Toxic | Activity [10]: inactive | Activity [11]: Dose-dependent effect | Activity [12]: Active | Activity [13]: Active | Activity [14]: Active | Activity [15]: Active | Activity [16]: Active | Activity [17]: Active | Activity [18]: 46% | Activity [19]: Active
